Activity calls are given as the source filed them. The rule behind the calls is not given here.
Tests used:
[1] = molecular target: T1, Peptidyl-prolyl cis-trans isomerase A (Homo sapiens, UniProt P62937); test: Inhibition of human cyclophilin A at 6 degC
Method in brief: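 PPIase assay at 6 °C in 50 mM HEPES, 100 mM NaCl, using Suc-AAPF-pNA substrate (3 mM stock in THF with 480 mM LiCl). A390 was recorded for 20 s after about a 6 s mixing delay. Cis–trans rate constants came from nonlinear least-squares fits to an integrated first-order equation, and IC₅₀ was calculated from these.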

[2] = Cytotoxicity against human CEM cells; assay type: cell-based; details: CEM cells (CCRF-CEM), read-out: TC50 (the source's name)
[3] = molecular target: Structural capsid protein (Human immunodeficiency virus 1) (UniProt Q76129); test: Binding affinity to HIV1 capsid assessed as assembly rate per minute by ultraviolet spectrophotometry assay
Chain of Structural capsid protein (Human immunodeficiency virus 1) (Q76129 as listed by the source): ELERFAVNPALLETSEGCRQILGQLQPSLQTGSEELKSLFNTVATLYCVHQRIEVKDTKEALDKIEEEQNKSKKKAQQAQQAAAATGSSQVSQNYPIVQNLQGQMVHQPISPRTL
Method in brief: (§1)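 Turbidity was read at 350 nm every 10 s after a short equilibration delay. Assembly rate (mOD/min) was taken from the initial slope of absorbance versus time.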

[4] = molecular target: T1, Peptidyl-prolyl cis-trans isomerase A; test: Binding affinity to human cyclophilin A by intrinsic tryptophan fluorescence titration assay; details: read-out: Kd
Method in brief: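 CypA intrinsic tryptophan fluorescence titration in 20 mM Tris–HCl, 100 mM NaCl, pH 7.4, at 25 °C, with compounds from 10 mM DMSO stocks. Excitation was 280 nm and emission was read at 340 nm. Kd was obtained by fitting intensity against final compound concentration to F₀/F = 1 + Ka·C.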

[5] = Therapeutic index, TC50 for human CEM cells to EC50 for SIV; assay type: cell-based, CCRF-CEM
[6] = system: Simian immunodeficiency virus; test: Antiviral activity against SIV in human CEM cells assessed as inhibition of virus-induced cytopathogenicity; assay type: functional, organism-based, CCRF-CEM; details: Simian immunodeficiency virus, CCRF-CEM; read-out: EC50
Method in brief: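 SIV syncytium assay in CEM174 cells (2 × 10⁵ cells/ml) infected with 100 TCID₅₀ SIV per well alongside serial compound dilutions. Cultures were kept 5 days at 37 °C in humidified 5% CO₂, then giant-cell formation was scored microscopically. EC₅₀ is the concentration protecting cells from SIV cytopathogenicity by 50%.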

[7] = molecular target: Protease (Human immunodeficiency virus 1) (UniProt Q9YQ12); test: Inhibition of HIV1 protease
Chain of Protease (Human immunodeficiency virus 1) (Q9YQ12 as listed by the source): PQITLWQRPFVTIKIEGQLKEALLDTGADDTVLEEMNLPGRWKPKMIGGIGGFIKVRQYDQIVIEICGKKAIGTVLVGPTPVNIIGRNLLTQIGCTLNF
Method in brief: (§2)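 HIV-1 protease was preincubated with inhibitor (DMSO) for 20 min at room temperature in 0.1 M MES, 0.2 M NaCl, 5 mM EDTA, pH 5.5. The reaction was started with substrate Lys-Ala-Arg-Val-Leu-Phe(NO₂)-Glu-Ala-Met, and hydrolysis was followed as the A280 decrease over 40 min. Inhibition ratio was taken from Ai/A₀, with and without inhibitor.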

[8] = molecular target: Human immunodeficiency virus type 1 integrase (Human immunodeficiency virus 1) (UniProt Q7ZJM1); test: Inhibition of HIV1 integrase at 20 uM; design: scale not given: the % may be the effect or the level left
Chain of Human immunodeficiency virus type 1 integrase (Human immunodeficiency virus 1) (Q7ZJM1 as listed by the source): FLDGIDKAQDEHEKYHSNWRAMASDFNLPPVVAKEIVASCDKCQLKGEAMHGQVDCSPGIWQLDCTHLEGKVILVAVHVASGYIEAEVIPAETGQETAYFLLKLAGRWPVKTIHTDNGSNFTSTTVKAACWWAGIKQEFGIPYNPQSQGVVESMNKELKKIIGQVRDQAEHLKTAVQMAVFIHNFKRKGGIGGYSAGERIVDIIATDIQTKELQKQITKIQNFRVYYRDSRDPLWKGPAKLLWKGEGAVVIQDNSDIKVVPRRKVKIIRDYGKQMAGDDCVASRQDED
Method in brief: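 Recombinant HIV-1 integrase (E. coli) was preincubated with compound for 30 min. It was then incubated for 30 min at 37 °C on plate-immobilized donor duplex in Tris–HCl pH 7.8, 25 mM NaCl, 7.5 mM MgCl₂, 5 mM β-mercaptoethanol and BSA. Biotinylated target duplex was added for 1 h at 37 °C. Integration products were detected by pNPP phosphatase read-out at A405, and inhibition was taken as the decrease in final absorbance.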

[9] = molecular target: Structural capsid protein (Human immunodeficiency virus 1) (UniProt Q76129); test: Binding affinity to HIV1 capsid assessed as assembly rate per minute at 2:1 drug to protein ratio by ultraviolet spectrophotometry assay; method in brief: as §1
[10] = molecular target: Structural capsid protein (Human immunodeficiency virus 1) (UniProt Q76129); test: Binding affinity to HIV1 capsid assessed as assembly rate per minute at 1:1 drug to protein ratio by ultraviolet spectrophotometry assay; method in brief: as §1
[11] = molecular target: Structural capsid protein (Human immunodeficiency virus 1) (UniProt Q76129); test: Binding affinity to HIV1 capsid assessed as assembly rate per minute at 0.5:1 drug to protein ratio by ultraviolet spectrophotometry assay; method in brief: as §1
[12] = molecular target: Protease (Human immunodeficiency virus 1) (UniProt Q9YQ12); test: Inhibition of HIV1 protease assessed as decrease in UV absorbance at 10 uM; method in brief: as §2

T1 sequence (P62937 whole entry): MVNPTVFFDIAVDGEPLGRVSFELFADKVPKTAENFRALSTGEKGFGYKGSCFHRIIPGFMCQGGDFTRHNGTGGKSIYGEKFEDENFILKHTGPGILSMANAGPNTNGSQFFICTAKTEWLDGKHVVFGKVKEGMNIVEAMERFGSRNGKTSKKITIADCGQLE

| inhibition [12] | SMILES | IC50 [1] | CC50 [2] | Activity (milli optical density/minute) [3] | Kd [4] | selectivity ratio [5] | EC50 [6] | Activity [7] | Activity [8] | Activity [3] | Activity (milli optical density/minute) [9] | Activity (milli optical density/minute) [10] | Activity (milli optical density/minute) [11] |
| --- | --- | --- | --- | --- | --- | --- | --- | --- | --- | --- | --- | --- | --- |
|  | CCN(CC)c1nc(C)c([N+](=O)[O-])c(NCCNC(=S)Nc2cccc(Br)c2)n1 | 0.81 µM | 26.2 µM | 88.1 | 79.3 µM | 4 | 7.4 µM |  |  |  |  |  |  |
|  | O=C1OCc2ccc(NC(=S)Nc3cc(Cl)c(Cl)cc3Cl)cc21 |  | 24.4 µM | 67.8 | 147 µM | 8 | 3 µM | inactive | < 20% |  |  |  |  |
|  | Cc1ccc(NC(=S)Nc2ccc(C)c([N+](=O)[O-])c2)cc1Cl | 0.46 µM | 38.8 µM | 60 | 88.9 µM | 12 | 3.1 µM | inactive | < 20% |  |  |  |  |
|  | O=C1OCc2ccc(NC(=S)Nc3ccc(Cl)cc3)cc21 |  | 83.9 µM | 49.6 | 222 µM | 14 | 6.2 µM | inactive | < 20% |  |  |  |  |
|  | Cc1cc(NS(=O)(=O)c2ccc(NC(=S)Nc3ccc(F)cc3)cc2)no1 | 0.35 µM | 75.4 µM | 73.8 | 110 µM | 11 | 6.9 µM |  |  |  |  |  |  |
|  | Cc1cc(NS(=O)(=O)c2ccc(NC(=S)Nc3cccc(F)c3)cc2)no1 | 0.38 µM | 88 µM | 76.2 | 128 µM | 8 | 11.6 µM |  |  |  |  |  |  |
|  | COc1ccc(NC(=S)Nc2ccc(S(=O)(=O)Nc3cc(C)on3)cc2)cc1 |  | 41.9 µM | 40 | 101 µM | 27 | 1.5 µM | inactive | < 20% |  |  |  |  |
|  | Cc1cc(NS(=O)(=O)c2ccc(NC(=S)Nc3ccccc3C)cc2)no1 | 0.6 µM | 48.4 µM | 64.8 | 116 µM | 8 | 6.2 µM |  |  |  |  |  |  |
|  | Cc1cc(NS(=O)(=O)c2ccc(NC(=S)Nc3ccccc3)cc2)no1 | 0.58 µM | 49.7 µM | 39.2 | 88.1 µM | 7 | 7.5 µM |  |  |  |  |  |  |
|  | CCN(CC)c1nc(C)cc(NCCNC(=S)Nc2cccc(Br)c2)n1 |  | 8.43 µM |  | 200 µM | 2 | 5.5 µM |  |  | inactive |  |  |  |
|  | Cc1cc(NS(=O)(=O)c2ccc(NC(=S)Nc3cccc(Cl)c3)cc2)no1 | 0.33 µM | 91.9 µM | 15.8 | 79.6 µM | 92 | 1 µM |  |  |  | 11.4 | 38.4 | 43.2 |
| > 90% | CC(C)(C)NC(=O)[C@@H]1CN(Cc2cccnc2)CCN1C[C@@H](O)C[C@@H](Cc1ccccc1)C(=O)N[C@H]1c2ccccc2C[C@H]1O |  |  |  |  |  |  |  |  |  |  |  |  |
|  | Cc1ccc(NC(=S)Nc2ccc(S(=O)(=O)Nc3nccs3)cc2)cc1Cl | 0.16 µM | 37 µM | 27.4 | 51.6 µM | 3 | 10.8 µM |  |  |  |  |  |  |
|  | COc1ccc(NC(=S)Nc2ccc3c(c2)C(=O)OC3)cc1 |  | 91.9 µM | 59.1 | 172 µM | 20 | 4.7 µM | inactive | < 20% |  |  |  |  |
|  | CCN(CC)c1nc(C)c([N+](=O)[O-])c(NCCNC(=S)Nc2ccc(C)c(Cl)c2)n1 | 0.74 µM | 44.2 µM | 91 | 73.3 µM | 7 | 6.3 µM |  |  |  |  |  |  |
